Source: ChEMBL document CHEMBL1135602 (J Med Chem, 2002)

Columns and labels:
Plasmodium falciparum [1] = assay: IC50 ratio against Plasmodium falciparum K1CB1/TM4; assay type: functional
[2] = Safety ratio is cytotoxicity to vero cells/IC50 K1.; assay type: toxicity, cell-based; settings: monkey, read-out: Safety ratio
Outline: (§1)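 Ratio of the cytotoxicity IC50 (vero, KB or BC cells, Skehan protocol) to the antiplasmodial IC50 against K1CB1 (C59R+S108N DHFR). […] Label was added at 24 h and cultures ran a further 18-24 h. Final DMSO was 0.1%.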

[3] = biological target: Bifunctional dihydrofolate reductase-thymidylate synthase (Plasmodium falciparum K1, UniProt P13922); assay: Inhibition of the C59R+S108N mutant of dihydrofolate reductase (DHFR)
Bifunctional dihydrofolate reductase-thymidylate synthase (Plasmodium falciparum K1, UniProt P13922), sequence (P13922 whole entry): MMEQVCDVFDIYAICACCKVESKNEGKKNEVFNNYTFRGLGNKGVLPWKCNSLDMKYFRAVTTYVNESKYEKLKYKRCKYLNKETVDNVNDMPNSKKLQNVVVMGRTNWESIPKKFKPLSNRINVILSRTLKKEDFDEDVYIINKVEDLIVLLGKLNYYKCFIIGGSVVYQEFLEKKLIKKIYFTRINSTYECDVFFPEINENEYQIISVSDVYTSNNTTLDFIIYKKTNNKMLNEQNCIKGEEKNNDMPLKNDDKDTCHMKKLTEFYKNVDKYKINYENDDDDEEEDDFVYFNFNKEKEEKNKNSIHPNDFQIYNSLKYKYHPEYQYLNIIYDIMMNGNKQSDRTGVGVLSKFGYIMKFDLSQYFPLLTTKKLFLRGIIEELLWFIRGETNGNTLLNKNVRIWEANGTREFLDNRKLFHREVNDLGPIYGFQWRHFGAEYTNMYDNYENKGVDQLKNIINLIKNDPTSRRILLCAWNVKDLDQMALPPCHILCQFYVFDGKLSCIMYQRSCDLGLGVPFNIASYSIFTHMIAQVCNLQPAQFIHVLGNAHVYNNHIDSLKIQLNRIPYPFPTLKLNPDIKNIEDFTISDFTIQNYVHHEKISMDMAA
Outline: (§2)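 Assay at 25 °C: 50 mM TES pH 7.0, 75 mM β-mercaptoethanol, 1 mg/mL BSA, 100 µM H2folate and 100 µM NADPH. NADPH oxidation followed at 340 nm. Ki derived from IC50 as Ki(1+[S]/Km), assuming competitive inhibition.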

[4] = biological target: Bifunctional dihydrofolate reductase-thymidylate synthase (Plasmodium falciparum K1, UniProt P13922, S108N); assay: Inhibition of the S108N mutant of dihydrofolate reductase (DHFR); outline: as §2
Bifunctional dihydrofolate reductase-thymidylate synthase (Plasmodium falciparum K1, UniProt P13922, S108N), sequence (P13922 whole entry, looked up, stated change not applied): as the sequence (P13922 whole entry) above

KB = assay: Cytotoxicity against human epidermoid carcinoma KB cell.; assay type: functional, cell-based
[5] = biological target: Bifunctional dihydrofolate reductase-thymidylate synthase (Plasmodium falciparum K1) (UniProt P13922); assay: Inhibition of mutant S108N dihydrofolate reductase (DHFR) relative to Pyr
Bifunctional dihydrofolate reductase-thymidylate synthase (Plasmodium falciparum K1), sequence (P13922 whole entry, looked up): as the sequence (P13922 whole entry) above

Plasmodium falciparum [6] = assay: In vitro antiplasmodial activity (IC50) against Plasmodium falciparum wtTM4/8.2; assay type: functional, organism-based
[7] = Safety ratio is cytotoxicity to KB cells/IC50 K1.; assay type: toxicity, cell-based; settings: human, KB cells (epidermoid carcinoma); read-out: Safety ratio; outline: as §1
[8] = biological target: Bifunctional dihydrofolate reductase-thymidylate synthase (Plasmodium falciparum K1) (UniProt P13922); assay: Inhibition of mutant C59R+S108N dihydrofolate reductase (DHFR) relative to Pyr
BC = assay: Cytotoxicity against human breast cancer cells.; assay type: functional, cell-based
Plasmodium falciparum [9] = assay: Safety ratio as cytotoxicity in vero cells relative to IC50 TM4; assay type: functional
[10] = Safety ratio is cytotoxicity to KB cells/IC50 TM4.; assay type: toxicity, cell-based; settings: human, KB cells (epidermoid carcinoma); read-out: Safety ratio
Outline: (§3)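 Ratio of the cytotoxicity IC50 (KB or BC cells, Skehan protocol) to the antiplasmodial IC50 against TM4/8.2 (wild-type DHFR). […] Label was added after 24 h and cultures ran a further 18-24 h.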

Vero = assay: Cytotoxicity by the selective inhibition against African green monkey kidney […] (vero cells).; assay type: functional, cell-based; settings: Chlorocebus sabaeus
[11] = biological target: Bifunctional dihydrofolate reductase-thymidylate synthase (Plasmodium falciparum K1) (UniProt P13922); assay: Inhibition of Plasmodium falciparum wild-type dihydrofolate reductase (DHFR) relative to Pyrimethamine.
[12] = biological target: Bifunctional dihydrofolate reductase-thymidylate synthase (Plasmodium falciparum K1) (UniProt P13922); assay: Inhibition of the S108N mutant of dihydrofolate reductase (DHFR) relative to Pyr.
Outline: (§4)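 Assayed at 25 °C in 50 mM TES pH 7.0, 75 mM β-mercaptoethanol, 1 mg/mL BSA, with 100 µM H2folate and 100 µM NADPH. A340 was followed. Ki was derived from IC50 = Ki(1+[S]/Km), assuming competitive inhibition.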

[13] = test system: Bifunctional dihydrofolate reductase-thymidylate synthase (Plasmodium falciparum K1), P13922 [UNDEFINED MUTATION]; assay: Ratio of Inhibition of the S108N mutant of dihydrofolate reductase (DHFR) to inhibition of wild type dihydrofolate reductase.
Bifunctional dihydrofolate reductase-thymidylate synthase (Plasmodium falciparum K1), P13922 [UNDEFINED MUTATION], sequence (P13922 whole entry, looked up, stated change not applied): as the sequence (P13922 whole entry) above

[14] = test system: Bifunctional dihydrofolate reductase-thymidylate synthase (Plasmodium falciparum K1), P13922 [UNDEFINED MUTATION]; assay: Ratio of Inhibition of the C59R+S108N mutant of dihydrofolate reductase (DHFR) to inhibition of wild type dihydrofolate reductase.
[15] = biological target: Bifunctional dihydrofolate reductase-thymidylate synthase (Plasmodium falciparum K1) (UniProt P13922); assay: Inhibition of the C59R+S108N mutant of dihydrofolate reductase (DHFR) relative to Pyr.; outline: as §4
[16] = biological target: Bifunctional dihydrofolate reductase-thymidylate synthase (Plasmodium falciparum K1) (UniProt P13922); assay: Inhibition of the wild-type dihydrofolate reductase (DHFR) relative to Pyr.; outline: as §4
Plasmodium falciparum [17] = assay: In vitro relative antiplasmodial activity (IC50) compared to Pyr against Plasmodium falciparum TM4/8.2 wild-type; assay type: functional
Plasmodium falciparum [18] = assay: Relative antiplasmodial activity (IC50) compared to Pyr against Plasmodium falciparum K1CB1 DHFR double-mutant (C59R/S108N); assay type: functional
[19] = biological target: Bifunctional dihydrofolate reductase-thymidylate synthase (Plasmodium falciparum K1) (UniProt P13922); assay: Inhibition of the wild-type dihydrofolate reductase (DHFR) relative to Tmp; outline: as §4
[20] = biological target: Bifunctional dihydrofolate reductase-thymidylate synthase (Plasmodium falciparum K1) (UniProt P13922); assay: Inhibition of the C59R+S108N mutant of dihydrofolate reductase (DHFR)relative to Tmp; outline: as §4
[21] = biological target: Bifunctional dihydrofolate reductase-thymidylate synthase (Plasmodium falciparum K1) (UniProt P13922); assay: Inhibition of S108N mutant dihydrofolate reductase (DHFR)relative to Tmp; outline: as §4
[22] = Safety ratio is cytotoxicity to BC cells/IC50 TM4.; assay type: toxicity, cell-based; settings: human, BC cells (breast cancer); read-out: Safety ratio; outline: as §3
[23] = Safety ratio is cytotoxicity to BC cells/IC50 K1.; assay type: toxicity, cell-based; settings: human, BC cells (breast cancer); read-out: Safety ratio; outline: as §1

Structure (SMILES)	Ratio (Plasmodium falciparum [1])	Ki [3] [nM]	Ki [4] [nM]	Relative activity [5]	IC50 (Plasmodium falciparum [6]) [nM]	Relative activity [8]	Relative activity [11]	Ratio [13]	Ratio [14]	other results
CCc1nc(N)nc(N)c1-c1cccc(Cl)c1	[…]	[…]	1.6	[…]	400	[…]	[…]			selectivity ratio [2]: […]; IC50 (KB): 46000 nM; selectivity ratio [7]: […]; IC50 (BC): 25000 nM; Safety ratio (Plasmodium falciparum [9]): […]; selectivity ratio [10]: […]; IC50 (Vero): 7000 nM
COc1cc(COc2ccc(Cc3cnc(N)nc3N)cc2)cc(OC)c1OC					700					IC50 (KB): > 250000 nM; IC50 (BC): > 250000 nM; IC50 (Vero): > 250000 nM
CCc1nc(N)nc(N)c1-c1ccc(OC)cc1	>84	86	39		300			43.3	95.6	Relative activity [12]: 1.4; Relative activity [15]: 1.6; Relative activity [16]: 1.5; Relative activity (Plasmodium falciparum [17]): 3.8; Relative activity (Plasmodium falciparum [18]): >0.8
Cc1nc(N)nc(N)c1-c1cccc(Cl)c1	2	3.1	3.2		2400		3.2	1.7	1.6	
COC(=O)CCCc1nc(N)nc(N)c1-c1ccc(Cl)cc1	557.5	27.4	16.9	0.6	40	0.5	0.5	56.3	91.3	
Cc1nc(N)nc(N)c1-c1ccccc1	4.2	36.7	25.6	0.9	7400	0.7	18.2	2.3	3.4	
Nc1ncc(-c2cccc(Cl)c2)c(N)n1	1.5	31.6	26.3		6000		10.5	4.2	5	
CCCCOc1cc(Cc2cnc(N)nc2N)ccc1OCc1cc(OC)c(OC)c(OC)c1					440					IC50 (KB): > 50000 nM; IC50 (Vero): > 50000 nM
COc1cc(COc2cc(Cc3cnc(N)nc3N)ccc2OCc2ccccc2)cc(OC)c1OC	0.9	503	180		19000			2.5	41.5	Relative activity [19]: 1.2; Relative activity [20]: 2.1; Relative activity [21]: 1.4
CCc1nc(N)nc(N)c1-c1ccc(Cl)c(Cl)c1 [ETOPRINE]	290	12.6	9	0.3	60	0.2	1.7	9	12.6	
CCc1nc(N)nc(N)c1-c1ccc(-c2ccccc2)cc1	0.3	730	421		13100			2.2	3.9	Relative activity [12]: 14.7; Relative activity [15]: 13.5; Relative activity [16]: 313; Relative activity (Plasmodium falciparum [17]): 163.8; Relative activity (Plasmodium falciparum [18]): 0.1
CCc1nc(N)nc(N)c1-c1ccccc1	4.7	8.7	4.5		700			2	3.8	Relative activity [12]: 0.2; selectivity ratio [2]: 96; selectivity ratio [22]: > 714; IC50 (KB): > 500000 nM; selectivity ratio [7]: > 151; selectivity ratio [23]: > 151; IC50 (BC): > 500000 nM; Safety ratio (Plasmodium falciparum [9]): 444; selectivity ratio [10]: > 714; IC50 (Vero): 320000 nM; Relative activity [16]: 3.8; Relative activity (Plasmodium falciparum [17]): 8.7; Relative activity (Plasmodium falciparum [18]): 0.1
CCc1nc(N)nc(N)c1-c1ccc(C)cc1	127	14.7	10.6		100			26.5	36.8	Relative activity [12]: 0.4; Relative activity [15]: 0.3; Relative activity [16]: 0.7; Relative activity (Plasmodium falciparum [17]): 1.2; Relative activity (Plasmodium falciparum [18]): 0.4
CCc1nc(N)nc(N)c1-c1ccc2c(c1)OCO2	53.8	34.6	17.2	0.6	400	0.6	1.8	15.6	31.5	
Nc1ncc(-c2ccccc2)c(N)n1	0.9	76.2	81	2.8	20900	1.4	69.8	1.9	1.8	
CCc1nc(N)nc(N)c1-c1ccc(Cl)cc1Cl	2	1140	1170	41	11300	21.2	21	93.1	90.6	
COC(=O)CCCc1nc(N)nc(N)c1-c1ccccc1	78.3	5.5	1.8	0.06	400	0.1	1	0.06	9.2	
COc1cc(Cc2cnc(N)nc2N)cc(OC)c1OC [TRIMETHOPRIM]										IC50 (KB): > 250000 nM; IC50 (BC): > 250000 nM; IC50 (Vero): > 50000 nM
Nc1nc(N)c(-c2ccc(Cl)cc2)c(CCCc2ccccc2)n1	212	23.3	13.9	0.5	50	0.4	1.2	19.9	33.3	
COC(=O)CCCc1nc(N)nc(N)c1-c1cccc(Cl)c1	45.4	2.8	1.7		800		0.8	3.4	5.6	
Nc1ncc(-c2ccc(Cl)cc2)c(N)n1	11.4	556	369	12.9	2300	10.3	4	154	232	
CCc1nc(N)nc(N)c1-c1ccc(OCc2ccc(Cl)cc2Cl)c(OC)c1					3700					
CCOc1cc(Cc2cnc(N)nc2N)ccc1OCc1ccccc1					500					IC50 (KB): 47000 nM; IC50 (BC): 100000 nM; IC50 (Vero): > 250000 nM
COc1cc(Cc2cnc(N)nc2N)cc(OC)c1OCc1ccccc1	7.1	71.9	61.9		4200					
CCc1nc(N)nc(N)c1-c1ccc(Cl)cc1 [PYRIMETHAMINE]					80					IC50 (KB): 109000 nM; IC50 (BC): > 250000 nM
Nc1nc(N)c(-c2cccc(Cl)c2)c(CCCc2ccccc2)n1	4.3	4.2	3		700		2	2.5	3.5	
Cc1nc(N)nc(N)c1-c1ccc(Cl)cc1	120.2	142	104	3.6	500	2.6	3.3	51.8	71	
CCOc1c(Br)cc(-c2c(N)nc(N)nc2CC)cc1Br	4.7	535	415	14.5	3700	9.9	11.7	59.3	76.3	
